In PubChem BioAssay AID652046 (Broad Institute, 2013):
Inconclusive results are not listed. The source made the active and inactive calls.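 How the source made its calls: active means fitted curve falls past -35% activity change at a concentration no higher than twice the top tested dose; inconclusive means no clear call, values can overlap the other calls; inactive means the rest, including activity in the opposite direction.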

Tested on: not listed separately
Test: inhibitors of IL-1beta-induced GFP signal – cell-based, eGFP reporter, dsRed control, flow cytometry, dry powder, selectivity assay for EBV LMP1 NF-kB inhibitor project, dose response (AID 652046)
Details: IL-1beta-stimulated NF-kB eGFP reporter/dsRed, flow cytometry, 16 h; at 18 µM (top of the series)
In short: (§1)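 Material: HEK293 NF-κB eGFP reporter cells with dsRed. Probe or stimulus: IL-1beta as stimulus of the NF-κB reporter. Timing: 16 h compound exposure at 37 °C. Detection: flow cytometry, scatter-gated live cells.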

**Q.** With `Cc1cc(C(=O)Nc2ccc3c(c2)C(=O)N(C)[C@@H]2CC[C@H](CC(=O)NCc4ccc(-c5ccccc5)cc4)O[C@H]2CO3)no1` as the compound, how does the activity change, negative = inhibition read?
**A.** -15.2% (inactive)

Same assay, conditions: IL-1beta-stimulated NF-kB eGFP reporter/dsRed, flow cytometry, 16 h; at 19.5 µM (top of the series)

**Q.** For `COCCNC(=O)C[C@@H]1C[C@H]2c3cc(N(C)C)ccc3O[C@H]2[C@H](CO)O1`, which activity change, negative = inhibition is on record?
**A.** -7.46% (inactive)

**Q.** Which activity change, negative = inhibition does the source give for `CN(C)c1ccc2c(c1)[C@@H]1C[C@@H](CC(=O)NCC3CC3)O[C@@H](CO)[C@@H]1O2` here?
**A.** -1.79% (inactive)

**Q.** For `CCCNC(=O)C[C@H]1CC[C@@H]2[C@H](COc3ccc(NC(=O)c4cc(C)on4)cc3C(=O)N2C)O1`, which activity change, negative = inhibition is on record?
**A.** 2% (inactive)

**Q.** Which activity change, negative = inhibition does the source give for `CN(C)c1ccc2c(c1)[C@@H]1C[C@@H](CC(=O)NCc3ccc(Oc4ccccc4)cc3)O[C@@H](CO)[C@@H]1O2` here?
**A.** 4.75% (inactive)

**Q.** For `COCCNC(=O)C[C@H]1CC[C@@H]2[C@H](COc3ccc(NC(=O)c4cc(C)on4)cc3C(=O)N2C)O1`, which activity change, negative = inhibition is on record?
**A.** 1.68% (inactive)

**Q.** Which activity change, negative = inhibition does the source give for `CN1C(=O)c2cc(NS(C)(=O)=O)ccc2OC[C@@H]2O[C@@H](CC(=O)NCc3ccc(-c4ccccc4)cc3)CC[C@H]21` here?
**A.** 10.3% (inactive)

**Q.** Which activity change, negative = inhibition does the source give for `COc1ccccc1CNC(=O)C[C@@H]1C[C@H]2c3cc(N(C)C)ccc3O[C@H]2[C@H](CO)O1` here?
**A.** 2.93% (inactive)

**Q.** With `O=C(C[C@@H]1C[C@H]2c3cc(NS(=O)(=O)c4ccc(F)cc4)ccc3O[C@H]2[C@H](CO)O1)NCc1ccc(Oc2ccccc2)cc1` as the compound, how does the activity change, negative = inhibition read?
**A.** 6.68% (inactive)

**Q.** With `CN(C)c1ccc2c(c1)[C@@H]1C[C@@H](CC(=O)NCCc3ccccc3)O[C@@H](CO)[C@@H]1O2` as the compound, how does the activity change, negative = inhibition read?
**A.** -4.63% (inactive)

**Q.** Which activity change, negative = inhibition does the source give for `CNC(=O)C[C@H]1CC[C@@H]2[C@H](COc3ccc(NC(=O)c4cc(C)on4)cc3C(=O)N2C)O1` here?
**A.** -2.16% (inactive)

**Q.** Which activity change, negative = inhibition does the source give for `CN(C)c1ccc2c(c1)[C@@H]1C[C@@H](CC(=O)N3CCc4ccccc4C3)O[C@@H](CO)[C@@H]1O2` here?
**A.** 4.65% (inactive)

**Q.** With `CCNC(=O)C[C@H]1CC[C@@H]2[C@H](COc3ccc(NC(=O)c4cc(C)on4)cc3C(=O)N2C)O1` as the compound, how does the activity change, negative = inhibition read?
**A.** 0.718% (inactive)

**Q.** Which activity change, negative = inhibition does the source give for `CN(C)c1ccc2c(c1)[C@@H]1C[C@@H](CC(=O)NCc3ccc4c(c3)OCO4)O[C@@H](CO)[C@@H]1O2` here?
**A.** -8.36% (inactive)

Same assay, conditions: IL-1beta-stimulated NF-kB eGFP reporter/dsRed, flow cytometry, 16 h; at 21 µM (top of the series)

**Q.** For `Cc1cc(C(=O)Nc2ccc3c(c2)C(=O)N(C)[C@@H]2CC[C@H](CC(=O)N[C@@H](C)c4ccccc4)O[C@H]2CO3)no1`, which activity change, negative = inhibition is on record?
**A.** 5.36% (inactive)

**Q.** Which activity change, negative = inhibition does the source give for `Cc1cc(C(=O)Nc2ccc3c(c2)C(=O)N(C)[C@@H]2CC[C@H](CC(=O)NCc4ccc(-c5ccccc5)cc4)O[C@@H]2CO3)no1` here?
**A.** 4.6% (inactive)

Tested on: IL-1beta-stimulated NF-kB eGFP reporter/dsRed, flow cytometry, 16 h
Test: as above
Details: not given
In short: as §1

**Q.** With `Cc1cc(C(=O)Nc2ccc3c(c2)C(=O)N(C)[C@@H]2CC[C@H](CC(=O)N[C@H](C)c4ccccc4)O[C@H]2CO3)no1` as the compound, how does the AC35 read?
**A.** 15.9 µM

**Q.** With `CN(C)c1ccc2c(c1)[C@@H]1C[C@@H](CC(=O)NCc3cc(F)ccc3F)O[C@@H](CO)[C@@H]1O2` as the compound, how does the AC35 read?
**A.** 2.23 µM

**Q.** Which AC35 does the source give for `CS(=O)(=O)Nc1ccc2c(c1)[C@@H]1C[C@@H](CC(=O)NCc3ccc(Oc4ccccc4)cc3)O[C@@H](CO)[C@@H]1O2` here?
**A.** 0.664 µM

**Q.** Which AC35 does the source give for `O=C(C[C@@H]1C[C@H]2c3cc(NC(=O)Nc4ccccc4F)ccc3O[C@H]2[C@H](CO)O1)NCc1ccc(Oc2ccccc2)cc1` here?
**A.** 16.3 µM

**Q.** Which AC35 does the source give for `CN1C(=O)c2cc(NC(=O)Nc3ccccc3F)ccc2OC[C@@H]2O[C@@H](CC(=O)NCc3ccc(-c4ccccc4)cc3)CC[C@H]21` here?
**A.** 0.14 µM

**Q.** For `CN(C)c1ccc2c(c1)[C@@H]1C[C@@H](CC(=O)N3CCOCC3)O[C@@H](CO)[C@@H]1O2`, which AC35 is on record?
**A.** 2.09 µM

**Q.** For `Nc1ccn([C@@H]2O[C@H](CO)[C@@H](O)C2O)c(=O)n1` (stereo partly drawn), which AC35 is on record?
**A.** 19.1 µM

**Q.** Which AC35 does the source give for `CN(C)c1ccc2c(c1)[C@@H]1C[C@@H](CC(=O)NCc3ccccc3F)O[C@@H](CO)[C@@H]1O2` here?
**A.** 20.8 µM

**Q.** Which AC35 does the source give for `COc1ccccc1[C@]1(C)ON(c2ccccc2C(F)(F)F)C1=O` here?
**A.** 10.7 µM

**Q.** With `O=C(C[C@@H]1C[C@H]2c3cc(NC(=O)NC4CCCC4)ccc3O[C@H]2[C@H](CO)O1)NCc1ccc(Oc2ccccc2)cc1` as the compound, how does the AC35 read?
**A.** 17.1 µM

**Q.** Which AC35 does the source give for `O=C(Nc1ccc(C(F)(F)F)cc1)Nc1ccc2c(c1)[C@H]1C[C@@H](CC(=O)N3CCc4ccccc4C3)O[C@@H](CO)[C@H]1O2` here?
**A.** 12.7 µM

**Q.** For `Cc1cc(C(=O)Nc2ccc3c(c2)C(=O)N(C)[C@@H]2CC[C@H](CC(=O)NC4CCCC4)O[C@H]2CO3)no1`, which AC35 is on record?
**A.** 9.72 µM
